# Screening data deposited in PubChem by Johns Hopkins Ion Channel Center.
# Compounds with a hit are over-represented: about 3.1% of the library has one in this group of screens.
# KCNK3 inh – human KCNK3 channel inhibition, primary screen; O14649; CHO-KCNK3 thallium flux, FluxOR fluorescence; active compounds read low; B-score at 10 µM; hit rate 0.84% among 340,000; AID 602410;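 active = B-score under library mean minus 4 SD, starting fluorescence ratio at most library mean plus 5 SD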;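 also: more negative B-score means stronger inhibition of thallium flux through KCNK3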
# KCNK9 block – blocks the human KCNK9 two-pore domain potassium channel; Q9NPC2; HEK293 KCNK9, FluxOR thallium flux fluorescence; active compounds read low; B-score at 10 µM; hit rate 1.2% among 310,000;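 active = ratio B-score over 3 SD below the library mean, with starting fluorescence within 5 SD of its mean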;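 also: negative B-score means less thallium flux so channel inhibition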
# hERG protect – shields human hERG channel from block by proarrhythmic agents. Q12809. CHO-hERG, FluxOR thallium flux, dofetilide IC70 present. activation (rescue from dofetilide block), less the hit threshold, % at 10 µM. hit rate 0.51% among 310,000;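 active = activation above the mean of controls blocked by dofetilide plus 5 SD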;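 also: thallium influx through hERG after potassium depolarization seen as dye fluorescence rise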
# KCNQ1 pot – potentiates or activates the human KCNQ1 potassium channel; P51787; CHO-K1 KCNQ1, thallium flux FluxOR fluorescence; active compounds read high; B-score at 10 µM; hit rate 0.35% among 310,000;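 active = fluorescence ratio B-score, a plate-corrected score, at least three library SD, with initial intensity B-score within 5 SD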
# Target sequence (P51787 whole entry, looked up): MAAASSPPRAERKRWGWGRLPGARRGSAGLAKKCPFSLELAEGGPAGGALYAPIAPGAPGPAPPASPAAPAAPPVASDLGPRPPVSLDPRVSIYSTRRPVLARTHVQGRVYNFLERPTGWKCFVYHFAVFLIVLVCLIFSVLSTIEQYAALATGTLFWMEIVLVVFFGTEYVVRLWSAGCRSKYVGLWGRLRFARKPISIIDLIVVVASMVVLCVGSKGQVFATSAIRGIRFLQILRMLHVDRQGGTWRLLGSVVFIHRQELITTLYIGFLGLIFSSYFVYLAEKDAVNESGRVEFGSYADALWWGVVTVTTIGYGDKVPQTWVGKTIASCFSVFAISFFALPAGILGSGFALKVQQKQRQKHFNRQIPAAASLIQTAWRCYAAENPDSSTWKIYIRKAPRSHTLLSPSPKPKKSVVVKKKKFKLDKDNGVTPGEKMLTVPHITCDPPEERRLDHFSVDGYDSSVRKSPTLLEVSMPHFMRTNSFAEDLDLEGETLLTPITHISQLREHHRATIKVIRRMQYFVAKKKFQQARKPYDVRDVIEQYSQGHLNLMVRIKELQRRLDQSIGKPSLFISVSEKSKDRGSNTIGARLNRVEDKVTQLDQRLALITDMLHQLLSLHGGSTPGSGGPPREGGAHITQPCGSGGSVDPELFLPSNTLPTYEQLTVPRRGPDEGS
#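 assay system = CHO-K1 cells stably expressing KCNQ1 | medium = assay buffer, equal DMSO in all wells | timing = 37 °C overnight plating, 90-min dark dye load, 20-min compound pretreatment | measured by = kinetic FluxOR thallium fluorescence, 10-s 1-Hz baseline, 110-s post-stimulus read | measure = fluorescence change relative to baseline, converted to B score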
# KCNQ1 block – blocks the human KCNQ1 potassium channel; P51787; CHO-K1 KCNQ1, FluxOR thallium flux fluorescence; active compounds read high; B-score at 10 µM; hit rate 1.3% among 310,000; AID 2642;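 active = compounds whose thallium flux B-score, printed positive for inhibition, exceeds three library SD while starting fluorescence stays within three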;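 also: channel opened by potassium depolarization with thallium stimulus after 20 min compound exposure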
# KCNK9 inh conf – human KCNK9 inhibitor confirmation; shares compounds with KCNK9 block; HEK293 KCNK9 cells, FluxOR thallium flux fluorescence; inhibition, % at 10 µM; hit rate 43% among 4,900; AID 492992;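 active = thallium signal inhibited by more than 5 SD of the compound-free buffer control wells, on both duplicate plates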;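 also: 0% = assay buffer control wells without compound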
# Kir2-1 spec – tests whether KCNK9 modulators also affect mouse Kir2.1; shares compounds with KCNK9 block; Kir2.1 cells, FluxOR thallium flux fluorescence; inhibition, % at 10 µM; hit rate 4% among 4,900; AID 492993;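 active = thallium signal drop more than 5 SD beyond the mean of the no-compound control wells, seen in both duplicate plates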;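 also: signal is fluorescence rise after thallium addition divided by baseline fluorescence; plate controls were assay buffer only for no effect and full block by chlorpromazine control for full effect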
# KCNK9 uninduced – second check of KCNK9 modulator effects in non-induced HEK293 cells | AID 492997 | shares compounds with KCNK9 block | hit rate 40% among 4,900 | FluxOR thallium flux | inhibition, % at 10 µM;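 active = thallium signal drop beyond 5 SD of the untreated control mean, on both duplicate plates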;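 also: plate controls were buffer only IC0 wells for no effect and SID17386958 at its maximal inhibitory level for full effect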
# An asterisk follows results filed as active; i = inactive; . = no result shown.
SMILES,KCNK3 inh,KCNK9 block,hERG protect,KCNQ1 pot,KCNQ1 block,KCNK9 inh conf,Kir2-1 spec,KCNK9 uninduced
O=C(NCCN1CCCC1=O)C1CCC(=O)N(CCc2cccc(F)c2)C1 (centres undefined),i,i,-10,i,i,.,.,.
CC(C)(C)c1cc(OC(=O)C2CCCC2)ccc1O,i,-8.2*,-13,i,i,58%*,i,i
Cn1cc(/C=N/n2cnc3scc(-c4ccccc4)c3c2=O)c2ccccc21,i,i,-10,i,i,i,i,i
CCCCn1c(N)c(N(Cc2ccccc2OC)C(=O)c2ccc(N3CCCC3=O)cc2)c(=O)[nH]c1=O,i,i,-13,i,i,.,.,.
CCCN1CCN(c2nc(-c3cccs3)nc3ccccc23)CC1,i,i,-6,i,i,.,.,.
CCC(C(=O)Nc1ccccc1N1CCCC1)c1ccccc1 (centres undefined),i,i,-9,i,i,.,.,.
CCCCc1noc(-c2c(-c3ccccc3Cl)noc2C)n1,i,i,-9,i,i,i,i,i
CCOC(=O)c1c(-c2ccc(-c3ccccc3)cc2)csc1NC(=O)CNCCN(C)C,i,-10*,-31,i,6*,57%*,32%*,29%*
CCC(CO)Oc1cc(NC(=O)c2ccccc2[N+](=O)[O-])c2ncn(C(C)C)c2c1 (centres undefined),i,.,.,.,.,.,.,.
Oc1ccc2ccccc2c1C=NCc1ccccc1,i,i,-3,i,i,i,i,i
COc1ccc(-c2[nH]ncc2/C=C(/C#N)C(=O)NC2CCCCC2)cc1,i,i,-10,i,i,i,i,i
O=C(Nc1cccc(-c2ccc(F)cc2)c1)C1CCCN(C(=O)c2cscn2)C1 (centres undefined),i,i,-6,i,i,.,.,.
CN(C)C(C(=O)Nc1cc(Cl)cc(Cl)c1)c1ccccc1 (centres undefined),i,-10*,-23,i,i,44%*,i,30%*
CN1c2ccccc2C2(C)CCCC3=Cc4cccc([N+](=O)[O-])c4OC312 (centres undefined),i,-10*,-20,i,i,57%*,i,35%*
O=C(NNC(=O)c1cc(-c2ccccc2)nc2ccccc12)c1csc(N2CCOCC2)n1,i,i,-19,i,i,.,.,.
N#CC1=C(S)N(c2ccccc2)C(c2ccc(-c3ccc(Cl)c(Cl)c3)o2)NC1=O (centres undefined),i,i,-16,i,i,i,i,i
CCOCCc1nnc(NC(=O)CCS(=O)(=O)c2ccccc2)s1,i,i,-8,i,i,.,.,.
O=S(=O)(c1ccc(Br)s1)N1CCN(Cc2ccc3c(c2)OCO3)CC1,i,i,-3,i,i,i,i,i
Cc1ccc(NC(=S)NNC(=O)c2ccc(N3CCOCC3)c([N+](=O)[O-])c2)cc1Cl,i,i,-7,i,6*,i,i,i
CC(=O)Nc1ccc(-c2csc(NC(=O)CC(NC(C)=O)c3ccccc3)n2)cc1 (centres undefined),i,i,-10,i,i,.,.,.
COc1ccc(NC(=O)CC2CCCC2)cc1S(=O)(=O)N1CCCCC1,i,i,-6,i,i,.,.,.
CCOc1ccc(CCNC(=O)CN2C(=O)c3cccnc3Oc3ccc(Cl)cc32)cc1,i,i,-12,i,i,.,.,.
CCOC(=O)c1cc(C#N)c(SC)nc1-c1ccccc1,i,i,-6,i,i,.,.,.
Cc1ccc(C2=NN(C(=O)CCC(=O)O)C(c3ccc4c(c3)OCO4)C2)cc1 (centres undefined),i,i,-8,i,i,.,.,.
CN(CCO)c1ccc(-c2n[nH]c(=O)c3ccccc23)cc1[N+](=O)[O-],i,i,-1,i,i,.,.,.
SMILES,KCNK3 inh,KCNK9 block,hERG protect,KCNQ1 pot,KCNQ1 block,KCNK9 inh conf,Kir2-1 spec,KCNK9 uninduced
O=C(NNC(=O)c1sc2ccccc2c1Cl)Nc1ccc(Cl)cc1,i,i,-10,i,i,.,.,.
OCCN1CCN(C2Cc3cc(Cl)ccc3Sc3ccc(Cl)cc32)CC1 (centres undefined) (tested in a mixture with another compound),i,-8.6*,-22,i,7*,i,i,i
COc1ccc(C(=O)C2CCCN(Cc3cccn3-c3nccs3)C2)cc1F (centres undefined),i,i,-21,i,i,i,i,i
O=C(Nc1ccc(F)cc1)c1nc(S(=O)(=O)Cc2ccccc2)ncc1Cl,i,-9*,-21,i,i,47%*,i,i
CCOc1ccc(N2C(=O)CN(CC(=O)OC)C2=S)cc1,i,i,-2,i,i,.,.,.
COc1ccc(C)cc1N(C(=O)c1ccccc1F)c1nc2ccccc2s1,i,-9.7*,-13,i,i,46%*,i,36%*
CCc1ccc(-c2cc(-c3n[nH]c(=S)n3CC)c3ccccc3n2)cc1,.,i,-5,i,i,.,.,.
CC(C)c1ccc(NC(=O)CSc2nc3ccccc3nc2N2CCCC2)cc1,i,i,-9,i,i,.,.,.
CCCNC(=O)c1onc(CSc2ccc(Cl)cc2)c1C(=O)NC(C)C,i,i,-13,i,i,i,i,i
CCOc1ccccc1CN1CCNC(=O)C1CC(=O)NCCc1ccccn1 (centres undefined),i,i,-14,i,i,.,.,.
CCN(C1CCCCC1)S(=O)(=O)CCNC(=O)c1ccccc1,i,i,-10,i,i,.,.,.
COCc1cc(CN2CCCC(C(=O)c3cccc(C(F)(F)F)c3)C2)ccc1OC (centres undefined),i,i,-13,i,i,i,i,i
Cc1cccc(-c2noc(CN(C(=O)CCc3ccccc3)C(C)C)n2)c1,i,i,-6,i,i,i,i,26%*
COc1ccc(NC(=O)Nc2ccc(OC)cc2)cc1,i,i,-4,i,i,.,.,.
Cc1ccc(-c2c(C)sc3ncn(CC(=O)N4CCOCC4)c(=O)c23)cc1C,i,i,-12,i,i,i,i,i
Cn1c(=O)c2nc(-c3ccc(Cl)cc3Cl)oc2c2ccccc21,i,-10*,-4,i,i,28%*,i,32%*
Cc1cc(C(=O)Cn2nc(C(=O)O)c3ccccc3c2=O)c(C)n1-c1cccc(C(F)(F)F)c1,i,i,-8,i,i,i,i,i
Cc1ccc(/C=C/C(=O)Nc2ccc(Oc3ccccc3)cc2)o1,i,i,-11,i,i,i,i,i
